Data: article PMC11959935 (Acta Pharmaceutica Sinica. B, 2025)

Experiments:
GL261 glioma allograft = assay: PET imaging of orthotopic GL261 glioma allograft mouse models; type: in vivo
How it was run: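 Mice under isoflurane (1.5%, 0.4 L/min) in a stereotactic frame received mouse GL261 glioma cells (suspension 1 × 10^5 cells/mL) through a drilled hole by Hamilton syringe; controls received PBS. After 10 days, tumours were confirmed by T2-weighted MRI and [18F]FET PET (11.1 MBq), then the radiotracer was given i.v. T/N ratio was lesion SUV over contralateral normal brain.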

epileptic focus = assay: Pilot clinical PET imaging in a patient with temporal lobe epilepsy; type: in vivo, human

Row | Compound | T/N ratio (GL261 glioma allograft) | SUVmean in epileptic focus (epileptic focus)
1 | N[C@@H](Cc1ccc(OCC[18F])cc1)C(=O)O [[^18F]FET, ^18F-fluoro-ethyl-tyrosine] | 1.17 ± 0.02 | –
2 | CCOC(=O)c1ncn2c1CN(C)C(=O)c1cc([18F])ccc1-2 [[^18F]FMZ] | – | 0.54 ± 0.28
